Laboratory results: PubChem BioAssay AID602171 (The Scripps Research Institute Molecular Screening Center, 2012)

molecular target: Aryl hydrocarbon receptor (Homo sapiens) (UniProt P35869); assay: AHR agonists in hepatoma reporter cells, late-stage follow-up, AHR activator project, HG2L7.5c1 HepG2 cells, luminescence (AID 602171); settings: HG2L7.5c1 HepG2 DRE-luciferase reporter, 24 h, at 10 µM, stronger effect = higher value
Method in brief: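 Assay system: HepG2 (HG2L7.5c1) cells with DRE-driven luciferase reporter / Probe or stimulus: reporter driven by MMTV promoter plus 20 murine CYP1A1 DREs / Compound: one dose, 10 µM nominal / Times: 24 h compound exposure, 37 °C / Detection: luminescence after cell lysis / Measure: % of maximal TCDD activation / Replicates: three wells each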

Chain of Aryl hydrocarbon receptor (Homo sapiens) (P35869 whole entry, looked up): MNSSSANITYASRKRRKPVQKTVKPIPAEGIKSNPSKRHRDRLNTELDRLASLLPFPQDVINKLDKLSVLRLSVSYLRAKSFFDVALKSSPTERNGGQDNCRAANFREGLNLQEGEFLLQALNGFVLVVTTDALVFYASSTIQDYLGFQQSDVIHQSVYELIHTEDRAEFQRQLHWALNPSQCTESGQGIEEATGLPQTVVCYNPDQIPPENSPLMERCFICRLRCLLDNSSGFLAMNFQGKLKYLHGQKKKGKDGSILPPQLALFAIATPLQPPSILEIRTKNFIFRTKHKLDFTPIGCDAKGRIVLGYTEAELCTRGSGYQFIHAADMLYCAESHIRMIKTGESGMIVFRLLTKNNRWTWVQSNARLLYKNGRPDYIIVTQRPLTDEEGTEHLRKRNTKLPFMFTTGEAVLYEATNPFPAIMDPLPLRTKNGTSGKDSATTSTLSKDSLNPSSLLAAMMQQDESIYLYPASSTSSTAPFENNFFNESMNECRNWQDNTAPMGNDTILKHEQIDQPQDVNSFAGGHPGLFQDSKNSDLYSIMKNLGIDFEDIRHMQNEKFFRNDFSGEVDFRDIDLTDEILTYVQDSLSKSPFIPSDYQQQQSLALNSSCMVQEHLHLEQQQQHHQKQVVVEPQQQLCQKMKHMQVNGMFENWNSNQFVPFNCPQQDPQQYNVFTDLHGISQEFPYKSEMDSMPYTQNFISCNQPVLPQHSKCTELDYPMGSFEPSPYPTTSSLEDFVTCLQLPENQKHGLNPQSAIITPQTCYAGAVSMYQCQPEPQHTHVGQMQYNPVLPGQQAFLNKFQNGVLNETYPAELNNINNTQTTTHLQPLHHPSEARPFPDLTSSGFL

Row | SMILES | activation (% of TCDD max)
1 | O=C(CN1CCOCC1)Nc1nc2ccc([N+](=O)[O-])cc2s1 | 85%
2 | CC(=O)c1ccc(NC(=O)c2cc(Cl)nc3ccccc23)cc1 | 104%
3 | Cc1ccc(Nc2ncccc2C(N)=O)cc1 | 166%
4 | Cn1c(N)c(C(=O)Nc2ccccc2F)sc1=S | 106%
5 | CCC(=O)Nc1cc(OC)c(NC(=O)c2ccccc2)cc1OC | 89%
6 | COc1ccccc1NC(=O)c1ccc(C(=O)Nc2ccccc2OC)nc1 | 88%
7 | O=C(Nc1ccon1)c1cnc2sccn2c1=O | 75%
8 | Cc1csc(SCC(=O)Nc2ccc(Cl)cn2)n1 | 82%
9 | Cn1c(C(=O)N2CCC(C(N)=O)CC2)cc2cc(Cl)ccc21 | 48%
10 | Cc1ccccc1-c1nc(-c2cccnc2)no1 | 117%
11 | COc1ccc(Cl)cc1C(=O)Nc1ccc(N(C)C(C)=O)cc1 | 165%
12 | COc1ccccc1C(=O)Nc1ccc(N2CCCCC2)cc1 | 52%
13 | Cc1nc(N)nc(Nc2ccc(Cl)cc2)c1Br | 78%
14 | COc1ccc(C(=O)Nc2cc(OC)c(NC(=O)c3ccco3)cc2OC)cc1 | 125%
15 | Cc1nnc(N2C(=O)c3cccc4c([N+](=O)[O-])ccc(c34)C2=O)s1 | 98%
16 | COc1cc2c(cc1NC(=O)Nc1ccc(C)cc1)oc1ccccc12 | 146%
17 | Cc1cc(Nc2ccc(Br)cc2)n2nc(C)nc2n1 | 88%
18 | CCOc1ccccc1NC(=O)c1ccc2nccnc2c1 | 126%
19 | CCCC(=O)Nc1nn(C)c2nc3cc(C)ccc3cc12 | 34%
20 | COc1ccccc1NC(=O)c1ccc2c(c1)nnn2C | 36%
21 | CCOC(=O)Cc1cc(-c2ccc(O)cc2)nc2ccc3ccccc3c12 | 109%

Next, values leading:

Row | activation (% of TCDD max) | SMILES
22 | 44% | O=C(Nc1cccc(Cl)c1)c1cccnn1
23 | 86% | Cc1c(-c2ccn[nH]2)cc(NC(=O)c2ccc(Cl)cc2)c(=O)n1N
24 | 197% | O=C1c2ccccc2-c2nc3ccccc3nc21
25 | 111% | CN1CCN(CCCNC(=O)c2cc3c(-c4ccc(Cl)cc4)nn(C)c3s2)CC1
26 | 132% | CCOc1ccc(NC(=O)c2cc3ccccc3cc2OC)cc1
27 | 105% | CN(C)c1nc(N)nc(-c2nc3ccccc3s2)n1
28 | 55% | COc1ccccc1NC(=O)Nc1cccnc1
29 | 128% | COc1ccc(NC(=O)c2cccc3c(Br)cccc23)cc1
30 | 99% | Cc1ccc(-c2cc(-c3cccs3)[nH]n2)c(O)c1
31 | 41% | CCOc1ccc(-c2cc(C)n3nc(C(N)=O)cc3n2)cc1
32 | 71% | COC(=O)c1ccccc1NC(=O)Cn1ccnc1
33 | 113% | COc1cc2ccccc2cc1C(=O)Nc1ccc(C)cc1
